# Published values from different studies.
# Compare with care: the assays were run in different laboratories.
SMILES,target or system,assay,system,setting,endpoint,result
COC(=O)C(NC(=O)c1cn(CCCCCF)c2ccccc12)C(C)(C)C (centres unmarked),,,"male Sprague-Dawley rat, plasma","subcutaneous, 200 µg/kg",AUC(0-t),37.7 ng·h/mL
O=c1c(O[C@@H]2O[C@H](CO)[C@@H](O)[C@H](O)[C@H]2O)c(-c2ccc(O)cc2)oc2cc(O)cc(O)c12,HCT-116,"cell growth or viability, WST-1",,,IC50,36.6 µM
Cl.Cl.O=C(CCN1CCCCC1)c1ccc(-c2ccc(C(=O)CCN3CCCCC3)cc2)cc1,,,"Sprague-Dawley rat, plasma","oral, 100 mg/kg",AUC(0-t),978 ng·h/mL
N=c1c2c(-c3ccccc3)c(-c3ccccc3)n(Cc3ccccc3)c2ncn1[C@H]1CC[C@H](O)CC1,,,"female minipig, plasma","oral, 2.5 mg/kg, single dose",Cmax,785 ng/mL
CCCCCCCCCCCC(=O)NC(C)(C)C(=O)N1CCC[C@H]1C(=O)NC(C)(C)C(=O)NC(C)(C)C(=O)N1CCC[C@H]1C(=O)NC(C)(C)C(=O)NC(C)(C)C(=O)N1CCC[C@H]1C(=O)N[C@@H](C)C(=O)NC(C)(C)C(=O)NCCC(=O)N[C@@H](C)C(=O)NC(C)(C)C(=O)NC(C)(C)C(=O)NCCC(=O)NC(C)(C)C(=O)NC(C)(C)C(=O)NC(C)(C)C(=O)N[C@@H](C)C(=O)NCCC(=O)O,HCT-116,"cell growth or viability, MTT",,24 h,IC50,1 µM
OC[C@@H](O)[C@@H](O)[C@H](O)[C@H](O)CO,,,Caco-2,,Papp A→B,0.249 ×10⁻⁶ cm/s
CN(C)C(=O)Oc1cc(OC(=O)N(C)C)cc(-c2cc3ccc(O)cc3o2)c1,,,"male rat, plasma","intravenous, 5 mg/kg",AUC(0-t),589 ng·h/mL
CC(C)(C)[C@H](NC(=O)[C@H](CCONC(=N)N)NC(=O)Cc1ccc(CNC(=N)N)cc1)C(=O)N[C@@H](CCONC(=N)N)C(=O)NCc1ccc(C(=N)N)cc1,,,"male Sprague-Dawley rat, plasma","intravenous, 1 mg/kg",AUC(0-t),2090 ng·h/mL
O=C([O-])C(=O)[O-].[NH-][C@@H]1CCCC[C@H]1[NH-].[Pt+4] (relative stereo),,,"rat, plasma","intravenous, 5 mg/kg",AUC(0-inf),2540 ng·h/mL
CC[C@@H]1CN2CCc3c([nH]c4cccc(OC)c34)[C@H]2C[C@@H]1/C(=C\OC)C(=O)OC,,,Caco-2,pH 7.4,Papp A→B,14.2 cm/s
O=C(Nc1ccc2c(c1)B(O)OC2)c1ccc(Oc2ccccc2)cc1,,,PAMPA,"200 µM, 5 h, pH 7.4",Papp,0.82 ×10⁻⁶ cm/s
